Experiments:
[1] = AUC (0 to last) in CD1 mouse at 5 mg/kg, administered through oral gavage measured up to 24 hrs by LC-MS/MS analysis; type: ADME, organism-based; set-up: dose 5 mg/kg, route oral, time 0 - last; conditions: in vivo
Summary of the method: (§1)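 Male CD-1 mice received a single bolus: 1 mg/kg i.v., or 5 or 50 mg/kg p.o. Values are mean ± SD, n = 3. […] Bioavailability was determined separately for each oral dose.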

[2] = Terminal half life in CD1 mouse at 50 mg/kg, administered through oral gavage by LC-MS/MS analysis; type: ADME, organism-based; conditions: in vivo, read-out: beta t1/2 (converted); summary of the method: as §1
[3] = molecular target: T1, Histone-lysine N-methyltransferase SMYD3 (Homo sapiens, UniProt Q9H7B4); experiment: Inhibition of full length N-terminal His-tagged SMYD3 (1 to 428 residues) (unknown origin) expressed in Escherichia coli using N-terminal GST-tagged MEKK2 as substrate preincubated for 30 mins followed by substrate addition by scintillation proximity assay in presence of [3H]SAM
T1 sequence (Q9H7B4 whole entry): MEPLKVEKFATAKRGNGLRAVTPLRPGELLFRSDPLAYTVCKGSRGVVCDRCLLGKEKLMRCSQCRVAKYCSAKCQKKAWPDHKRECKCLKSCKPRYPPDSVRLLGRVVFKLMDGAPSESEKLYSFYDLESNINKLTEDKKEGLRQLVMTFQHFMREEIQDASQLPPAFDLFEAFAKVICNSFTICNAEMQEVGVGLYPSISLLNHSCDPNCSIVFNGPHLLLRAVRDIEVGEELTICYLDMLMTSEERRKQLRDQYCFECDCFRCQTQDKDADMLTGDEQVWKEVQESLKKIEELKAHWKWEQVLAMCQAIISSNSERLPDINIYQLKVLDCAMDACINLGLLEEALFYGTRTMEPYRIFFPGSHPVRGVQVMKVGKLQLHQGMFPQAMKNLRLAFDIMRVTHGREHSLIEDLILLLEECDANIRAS

[4] = Terminal half life in CD1 mouse at 5 mg/kg, administered through oral gavage by LC-MS/MS analysis; type: ADME, organism-based; conditions: in vivo, read-out: beta t1/2 (converted); summary of the method: as §1
[5] = AUC (0 to last) in CD1 mouse at 50 mg/kg, administered through oral gavage measured up to 24 hrs by LC-MS/MS analysis; type: ADME, organism-based; set-up: dose 50 mg/kg, route oral, time 0 - last; conditions: in vivo; summary of the method: as §1
[6] = AUC (0 to infinity) in CD1 mouse at 1 mg/kg, iv as bolus dose measured up to 24 hrs by LC-MS/MS analysis; type: ADME, organism-based; set-up: dose 1 mg/kg, route intravenous, time infinity; conditions: in vivo; summary of the method: as §1
[7] = molecular target: T1, Histone-lysine N-methyltransferase SMYD3; experiment: Non-competitive inhibition of full length N-terminal His-tagged SMYD3 (1 to 428 residues) (unknown origin) expressed in Escherichia coli using varying N-terminal GST-tagged MEKK2 substrate and fixed SAM levels preincubated for 30 mins followed by substrate addition by filter plate assay
[8] = Terminal half life in CD1 mouse at 1 mg/kg, iv as bolus dose by LC-MS/MS analysis; type: ADME, organism-based; conditions: in vivo, read-out: beta t1/2 (converted); summary of the method: as §1
[9] = Oral bioavailability in CD1 mouse at 5 mg/kg measured up to 24 hrs by LC-MS/MS analysis; type: ADME, organism-based; conditions: in vivo; summary of the method: as §1
[10] = molecular target: T1, Histone-lysine N-methyltransferase SMYD3; experiment: Non-competitive inhibition of full length N-terminal His-tagged SMYD3 (1 to 428 residues) (unknown origin) expressed in Escherichia coli using fixed N-terminal GST-tagged MEKK2 substrate and varying SAM levels preincubated for 30 mins followed by substrate addition by filter plate assay
[11] = AUC (0 to infinity) in CD1 mouse at 50 mg/kg, administered through oral gavage measured up to 24 hrs by LC-MS/MS analysis; type: ADME, organism-based; set-up: dose 50 mg/kg, time infinity, route oral; conditions: in vivo; summary of the method: as §1
[12] = Cmax in CD1 mouse at 50 mg/kg, administered through oral gavage measured up to 24 hrs by LC-MS/MS analysis; type: ADME, organism-based; set-up: dose 50 mg/kg, route oral; conditions: in vivo; summary of the method: as §1
[13] = Tmax in CD1 mouse at 5 mg/kg, administered through oral gavage by LC-MS/MS analysis; type: ADME, organism-based; conditions: in vivo; summary of the method: as §1
[14] = Cmax in CD1 mouse at 5 mg/kg, administered through oral gavage measured up to 24 hrs by LC-MS/MS analysis; type: ADME, organism-based; set-up: dose 5 mg/kg, route oral; conditions: in vivo; summary of the method: as §1
[15] = AUC (0 to infinity) in CD1 mouse at 5 mg/kg, administered through oral gavage measured up to 24 hrs by LC-MS/MS analysis; type: ADME, organism-based; set-up: dose 5 mg/kg, time infinity, route oral; conditions: in vivo; summary of the method: as §1
[16] = Volume of distribution at steady state in CD1 mouse at 1 mg/kg, iv as bolus dose measured up to 24 hrs by LC-MS/MS analysis; type: ADME, organism-based; conditions: in vivo, read-out: Vdss; summary of the method: as §1
[17] = Tmax in CD1 mouse at 50 mg/kg, administered through oral gavage by LC-MS/MS analysis; type: ADME, organism-based; conditions: in vivo; summary of the method: as §1
[18] = Drug excretion in CD1 mouse urine at 1 mg/kg, iv as bolus dose after 24 hrs by LC-MS/MS analysis; type: ADME, organism-based; conditions: read-out: Drug excretion; summary of the method: as §1
[19] = Efflux ratio of apparent permeability in human Caco2 cells at 10 uM incubated for 120 mins by LC-MS/MS analysis; type: ADME, cell-based; conditions: Caco-2
Summary of the method: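 Permeability in Caco-2 cells, measured apical-to-basolateral as P_app (×10⁻⁶ cm/s). An efflux ratio is reported as the index of active efflux. This is part of an in vitro ADME screen run before mouse PK studies.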

[20] = Clearance in CD1 mouse at 1 mg/kg, iv as bolus dose measured up to 24 hrs by LC-MS/MS analysis; type: ADME, organism-based; conditions: in vivo; summary of the method: as §1
[21] = Renal clearance in CD1 mouse at 1 mg/kg, iv as bolus dose measured up to 24 hrs by LC-MS/MS analysis; type: ADME, organism-based, Kidney; conditions: in vivo; summary of the method: as §1
[22] = Oral bioavailability in CD1 mouse at 50 mg/kg measured up to 24 hrs by LC-MS/MS analysis; type: ADME, organism-based; conditions: in vivo; summary of the method: as §1
[23] = AUC (0 to last) in CD1 mouse at 1 mg/kg, iv as bolus dose measured up to 24 hrs by LC-MS/MS analysis; type: ADME, organism-based; set-up: dose 1 mg/kg, time 0 - last, route intravenous; conditions: in vivo; summary of the method: as §1

## O=C1Cc2cc(C(=O)N[C@H]3C[C@H]4CC[C@@H](C3)N4S(=O)(=O)CC3CCN(CCCC(F)(F)F)CC3)c(Cl)cc2N1
[1]
  AUC(0-t) at 24 h: 1280 ng·h/mL
[2]
  half-life: 2.2 h
[3]
  IC50: 3 nM
[4]
  half-life: 2.7 h
[5]
  AUC(0-t) at 24 h: 21200 ng·h/mL
[6]
  AUC(0-inf): 616 ng·h/mL
[7]
  Ki: 1.1 nM
[8]
  half-life: 1.7 h
[9]
  bioavailability: 48%
[10]
  Ki: 1.2 nM
[11]
  AUC(0-inf): 21200 ng·h/mL
[12]
  Cmax: 4690 ng/mL
[13]
  Tmax: 0.89 h
[14]
  Cmax: 345 ng/mL
[15]
  AUC(0-inf): 1480 ng·h/mL
[16]
  Vd: 2.3 L/kg
[17]
  Tmax: 1.3 h
[18]
  dose excreted at 24 h: 20%
[19]
  efflux ratio at 2 h, 10 µM: 41
[20]
  clearance: 27 mL/min/kg
[21]
  CL renal at 24 h: 5.3 mL/min/kg
[22]
  bioavailability: 69%
[23]
  AUC(0-t) at 24 h: 603 ng·h/mL

From ChEMBL document CHEMBL3797202, “Novel Oxindole Sulfonamides and Sulfamides: EPZ031686, the First Orally Bioavailable Small Molecule SMYD3 Inhibitor” (ACS Med Chem Lett, 2016)
